Experimental data as given in ChEMBL document CHEMBL3600321, “Synthesis and antifungal evaluation of head-to-head and head-to-tail bisamidine compounds” (Bioorg Med Chem, 2015).
Values after ≈ are worked out from the molar mass of the structure shown.

Columns and labels:
[1] = test system: Nakaseomyces glabratus; assay: Antifungal activity against Candida glabrata ATCC 90030 WTBF-86 by microbroth dilution method; format: functional
Outline: (§1)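 CLSI microbroth dilution in RPMI 1640 with L-glutamine. MIC values are geometric means of three independent assays.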

[2] = test system: Candida albicans; assay: Antifungal activity against Candida albicans WTBF-50 by microbroth dilution method; format: functional; outline: as §1
[3] = test system: Pichia kudriavzevii; assay: Antifungal activity against Candida krusei WTBF-51 by microbroth dilution method; format: functional
[4] = test system: Candida parapsilosis; assay: Antifungal activity against Candida parapsilosis ATCC 90018 WTBF-88 by microbroth dilution method; format: functional; settings: Lodderomyces parapsilosis; outline: as §1
[5] = test system: HeLa; assay: Cytotoxicity against human HeLa cells assessed as cell viability after 72 hrs by MTS assay; format: cell-based
[6] = Metabolic stability in liver microsomes (unknown origin); format: ADME
[7] = test system: Cryptococcus neoformans; assay: Antifungal activity against Cryptococcus neoformans Cn18 (Serotype C) WTBF-106 by microbroth dilution method; format: functional
Outline: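 Microbroth dilution per the CLSI protocol, run in Sabouraud Dextrose Broth in place of RPMI. MIC values are geometric means of three independent assays.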

Structure (SMILES) | MIC [1] [µg/mL] | MIC [2] [µg/mL] | MIC [3] [µg/mL] | MIC [4] [µg/mL] | CC50 [5] [µg/mL] | Stability [6] | MIC [7] [µg/mL]
CC(=O)O.c1cc2cc(-c3cnc(-c4cc5ccc(C6=NCCCN6)cc5o4)cn3)oc2cc1C1=NCCCN1 | 16 | 20.2 | 20.2 | 2 | > 80 | Stable | 3.13
Clc1c(-c2ccc(-c3[nH]c4cc(C5=NCCCN5)ccc4c3Cl)cc2)[nH]c2cc(C3=NCCCN3)ccc12.O=C(O)C(F)(F)F | 0.25 | 0.4 | 0.25 | 0.25 | 0.65 | Stable | 0.78
O=C(O)C(F)(F)F.c1cc2cc(-c3ccc(-c4nc5ccc(C6=NCCCN6)cc5[nH]4)cc3)[nH]c2cc1C1=NCCCN1 | 0.13 | 0.4 | 1 | 0.16 | 14.1 | Stable | 0.5
CC(=O)O.c1cc2cc(-c3ccc4oc(C5=NCCCN5)cc4c3)[nH]c2cc1C1=NCCCN1 | 1 | 0.4 | 4 | 0.5 | 50.5 | Stable | 1
CC(=O)O.c1cc2cc(-c3ccc(-c4cc5ccc(C6=NCCCN6)cc5o4)cc3)[nH]c2cc1C1=NCCCN1 | 0.16 | 0.5 | 1 | 0.25 | 4.7 | Stable | 0.25
c1cc2cc(CCCc3cc4ccc(C5=NCCCN5)cc4[nH]3)[nH]c2cc1C1=NCCCN1 | 12.7 (≈ 29 µM) | 22.6 (≈ 51.6 µM) | 32 (≈ 73 µM) | 32 (≈ 73 µM) | 80.3 (≈ 183 µM) | Stable | 16 (≈ 36.5 µM)
CC(=O)O.c1cn2cc(-c3ccc(-c4ccc5cc(C6=NCCCN6)[nH]c5c4)cc3)nc2cc1C1=NCCCN1 | 32 | 16 | 16 | 8 | 20.7 | Stable | 1
c1cc2cc(CCCCc3cc4ccc(C5=NCCCN5)cc4[nH]3)[nH]c2cc1C1=NCCCN1 | 1 (≈ 2.21 µM) | ≥ 32 | ≥ 32 | ≥ 32 | 14.7 (≈ 32.5 µM) | Stable | 1.59 (≈ 3.51 µM)
OC(Cn1cncn1)(Cn1cncn1)c1ccc(F)cc1F [FLUCONAZOLE] | ≥ 32 | ≥ 32 | ≥ 32 | 1 (≈ 3.27 µM) |  |  | 32 (≈ 104 µM)
O=C(O)C(F)(F)F.c1cc2cc(-c3ccc(-c4cn5ccc(C6=NCCCN6)cc5n4)cc3)[nH]c2cc1C1=NCCCN1 | 4 | 4 | 6.35 | 0.5 | 20.9 | Stable | 1
CC(=O)N1CCN(c2ccc(OCC3COC(Cn4ccnc4)(c4ccc(Cl)cc4Cl)O3)cc2)CC1 (stereo unspecified) [KETOCONAZOLE] | ≥ 32 | 20.2 (≈ 38 µM) | 4 (≈ 7.53 µM) | 0.06 (≈ 0.113 µM) |  |  | 32 (≈ 60.2 µM)
CC(=O)O.c1cc2cc(-c3ccc4cc(C5=NCCCN5)[nH]c4c3)sc2cc1C1=NCCCN1 | 5.04 | 3.17 | 16 | 2 | 27.5 | Stable | 4
Cl.OCC1(CO)CN=C(c2ccc3cc(-c4ccc(-c5cc6ccc(C7=NCC(CO)(CO)CN7)cc6[nH]5)cc4)[nH]c3c2)NC1 | 1 | 1.26 | 8 | 2 | 32.4 | Stable | 3.13
CC(=O)O.c1cc2cc(-c3ccc(-c4ccc5nc(C6=NCCCN6)cn5c4)cc3)oc2cc1C1=NCCCN1 | 1 | 4 | 8 | 0.79 | 20.7 | Stable | 1
c1cc2[nH]c(-c3ccc(-c4cc5ccc(C6=NCCCN6)cc5[nH]4)cc3)cc2cc1C1=NCCCN1 |  | 7.87 (≈ 16.7 µM) | 19.8 (≈ 41.9 µM) |  | 13.6 (≈ 28.8 µM) | Stable | 3.12 (≈ 6.6 µM)
Cl.N=C(N)c1ccc2cc(-c3ccc(-c4cc5ccc(C(=N)N)cc5[nH]4)cc3)[nH]c2c1 | 4 | 16 | 2 | 2 | 7 | Stable | 3.13
Nc1nc(=O)[nH]cc1F [FLUCYTOSINE] | 0.31 (≈ 2.4 µM) | 1.25 (≈ 9.68 µM) | ≥ 20 | 1.25 (≈ 9.68 µM) |  |  | ≥ 20
